Measurements as given in the RNAGym collection of RNA variant scans (doi:10.1126/science.aae0568).
Variants at the floor of the assay were thinned out.

B1: tRNA (parent)
chain: GUUCCGUUGGCGUAAUGGUAACGCGUCUCCCUCCUAAGGAGAAGACUGCGGGUUCGAGUCCCGUACGGAACG

Variants of: B1
Assay: yeast fitness relative to wild type (ratio to wild type); higher = fitter; tRNA-Arg(CCU), competitive growth, 37 C, YPD
Outline: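 Gene amplicons from the start population and from each of six end populations were read by 100-nucleotide paired-end sequencing. Those end populations came from pooled Saccharomyces cerevisiae strains carrying tRNA-Arg(CCU) gene variants at the native locus, competed in YPD at 37°C for 24 hours. Fitness relative to wild type was worked out from changes in genotype frequencies. Genotypes needed ≥ 100 starting reads, and estimates < 0.5 were set to 0.5.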

Variant	yeast fitness
G48C C60G	0.719
G48A G51A U59C	0.956
U47A G48C G67C	0.538
C46U C49U C66U	0.806
G48A U64C	0.816
U47A A57U	0.655
G48C G51C A57U G68C	≤ 0.5
U47C U59A	0.961
C46U G51C C66G	≤ 0.5
U47A A69U	0.984
A45U G56C A57G G68U	≤ 0.5
C46U U59C C62G A65U	0.557
C46U G67A	0.986
C46U G67U	0.869
G48A G50A A70U	0.812
U47C C66U	0.963
C46G C61A	0.678
C46G C61U	1.05
C46U G68C	1.02
C46U G50A C66U	0.792
C46A A69C	0.839
C46A A69G	0.932
C46A A69U	1.1
C46U G51C	0.571

Variant	yeast fitness
C46G G63C C66A	≤ 0.5
C46U G56A C61G	≤ 0.5
C46A G56U A57G	0.665
U47C C60A	0.603
C46G U54C	0.697
C46G C62G	0.786
C46G C62U	0.982
U47A G50C	0.69
A45U U54A	0.702
C46U C55A G56C	0.561
C46A G50A C60G G63C	≤ 0.5
G48C G52C A57C G58A A70G	≤ 0.5
U47G C60G	0.675
U47G C60U	0.548
G48C G56C	0.7
C46A C61U A70C	0.861
U47A G56A	0.964
C46G G68C	0.795
C46G G68U	0.658
C46G G68A	0.825
C46U C61G A69U	0.627
G48C G52C G63C	≤ 0.5
C46A G58C U59C	0.545
U47A C55G	0.684

Variant	yeast fitness
A45U U54C C66G G67C	≤ 0.5
U47G G56A	0.646
C46G C60U G68C	≤ 0.5
U47C C55U G68C	0.517
U47A G48C	0.82
G48A C60U A65U	0.726
G48A C62A	0.978
U47C C61U A65U C66U	≤ 0.5
A45U G63C A65G	0.647
A45U G63C A65U	0.727
C46U G58C	0.825
C46U G58A	0.985
G48C C49U A70U	0.724
U47C G48C	0.797
C46G G58A U59G	≤ 0.5
U47C U59A A65C A70C	≤ 0.5
C46A G68C A69G	≤ 0.5
G48A U59C	0.934
G48C C49U C60A A65U	≤ 0.5
C46U G48A	0.93
G48A A70G	1.12
C46G A57U C66U	0.608
U47A A70C	0.842
A45U U64G	0.721

Variant	yeast fitness
G48A G63A A65C	≤ 0.5
A45U U54A C55G	≤ 0.5
G48C G63A	0.877
U47C G50A	0.99
U47C G52C	0.612
G48A C61U A70C	0.989
U47A G68A	0.621
U47A G68U	0.775
C46U G51C A70C	0.504
C46U G51C A70U	0.557
U47C U53C A57C	≤ 0.5
C46U G56A	0.978
C46U G56C	0.698
G48C C49U U54G C66A	0.624
C46A U53C	0.865
C46U A65G	0.877
U47G G68U	0.568
C46U C55U A69U	0.76
G48A C60G G63C	≤ 0.5
G48C G52C C62G	≤ 0.5
C46U C49A C62U	0.555
U47G C49U	0.682
U47G C49A	0.68
A45U G51C	0.538

Variant	yeast fitness
C46G C62G G67U	0.542
U47C A65U	0.998
G48C A57C	0.594
C46A C61G A70U	0.525
C46U C60A A70U	0.585
C46A C55G C66U A69C	≤ 0.5
C46G C61A A65C	≤ 0.5
U47G G50C	≤ 0.5
U47C G56A	0.999
U47C U53A	0.604
G48C A69C	1.05
G48A C62G A69U	1.03
C46G C49A	0.7
C46G C49G	0.966
C46G C49U	0.981
C46G C55U A57C C61G	≤ 0.5
G48C A65U	0.75
G48C A65G	1.01
G48C C66U	0.932
C46A C62A	0.805
G48A G52A G67A	0.648
G48A G52A G67C	0.536
G48A C55U C60G	0.727
C46A G56A A70G	1.01

Variant	yeast fitness
G48C C49U C62U	0.637
C46G G52A	0.843
C46G G52C	0.585
C46A G58U G68A	0.932
G48A A69C	0.96
C46A G52A G58C	0.742
U47C G58A G67A	0.584
G48C C49G	0.621
C46U C55A G56C A65G	≤ 0.5
G48A G52C U54C C66U	≤ 0.5
C46A A57C	0.57
C46A A57U	0.792
C46A A57G	0.964
G48A C61G A70C	0.531
G48C U59A	0.785
G48A C61U	1.04
G48A C61A	0.682
U47A C55G G68A	≤ 0.5
U47C U59A G63C	0.58
G48C U54A	0.679
G48C U54C	0.973
C46A G63A	0.949
C46A G63U	0.764
C46U U47A G68C	0.558

Variant	yeast fitness
U47G G51A	0.588
U47G G63A	0.561
U47C C49A	0.65
U47C C49U	0.987
C46U C49U	0.98
C46U C49A	0.858
C46G A65C G67A	0.732
G48A C66G A70G	0.632
G48A G56C C62U	0.65
U47C A57G	0.921
G48A C55U A65C	0.627
U47C A57U A65U	0.567
C46U G63A	0.769
G48A G51C C60A U64C	0.853
U47C G68A	0.876
G48A C60A	0.695
G48A C60U	0.847
C46A C55G G67U	0.699
C46U A65C C66U	0.721
U47C G67A	0.874
C46A C60G C62U A69C	≤ 0.5
U47C A57G A69U	0.569
G48A C55U A69U	0.522
G48A G51C	0.655

Variant	yeast fitness
C46U A57G C66A	≤ 0.5
G48C C61G	0.629
G48C C49U A65U A69U	≤ 0.5
G48A C61G A65C	≤ 0.5
C46A G58U	0.907
U47A G58C	1.06
G48C C49A U53A G56A G58C	0.611
U47C C55U	0.796
U47C C55A	0.699
U47C C55G	0.733
C46A C49U G63C	0.694
U47G A57G	0.7
U47G A57U	≤ 0.5
C46A C61G A69C	0.501
C46A C61G A69G	0.551
U47A C61U	0.948
G48A A57U A65U C66A	≤ 0.5
C46A C61A	0.758
C46A C61G	0.637
G48A A57G	0.972
G48C G51C U53A C66A	≤ 0.5
C46G G50C G56A A57U	≤ 0.5
G48C G68A	0.846
G48C C62U A69C	0.701

Variant	yeast fitness
C46U G56A A70G	0.697
C46G C49U A69U	1.04
C46G C62U C66U	0.746
U47A G48C G56A	≤ 0.5
C46A A57U G68C	0.543
C46U U59A C61G C66U	0.649
C46A G56A	1.01
C46A G56C	0.642
G48A C66A G67A	≤ 0.5
G48A G51C G67C	≤ 0.5
U47C C62U	0.944
C46G C49A A69U	0.549
U47C A69U	1.08
C46A C60G	0.684
G48A C55A G58C	0.516
G48A G58C	0.979
C46U C62G	0.969
C46U U59G C60A G63C A69U	0.632
G48C	0.977
G48A	0.982
C46U U64C	1.01
C46U U64A	1.03
G48C C55G	0.78
G48C C55A	0.703

Variant	yeast fitness
G48C C55U	0.668
C46G A57C A69C	≤ 0.5
U47G U59A C66A A70C	≤ 0.5
U47A U59C	0.873
A45U G58A	0.907
C46A A57G C61U	0.704
C46G U64A	0.889
C46A U64C	0.986
C46U A57G	0.994
C46U A57C	0.638
G48A G68U A70C	0.809
U47G A70C	0.685
G48A C61A A65C	≤ 0.5
G48A G50C	1.07
G48A G50U U54G A70U	≤ 0.5
G48A U53C C60A	≤ 0.5
G48A C66U A69C	0.719
C46G C49U G68C	0.653
C46U C55U C61G	≤ 0.5
C46A C55A G63A	0.575
C46U G50A	0.965
C46U G48A G56A	0.848
G48A G63C	0.89
U47G C62G A69C	0.508

Variant	yeast fitness
U47G C62G A69U	0.545
G48A A65C	0.901
C46A G52C G63A A65U	≤ 0.5
U47C G58A	0.986
C46G	0.99
C46U	0.986
C46A	0.999
C46U U59A	0.877
U47A C49G A69U	0.577
G48C A57G A69U	0.562
U47C A70U	0.955
U47C A70C	1.07
C46U U47C	0.911
C46U U47G	0.823
U47C C61U	0.888
G48C U53A C61U	0.517
C46G U53C	0.903
G48A C55G C62U	≤ 0.5
C46A U54G	0.544
U47C C66U A70U	0.548
C46U A70G	1.05
C46U A70U	1.05
U47A C60U G63C A69U	≤ 0.5
G48A C55A C60G	0.513

Variant	yeast fitness
U47C G51C U59C	≤ 0.5
G48A G58C C66U	0.714
C46G G52A C62U	0.639
U47A G48C G51A C61A	≤ 0.5
C46A G63C G67A	0.614
G48C G50C	0.68
C46U U54C A70U	0.804
C46A A70C	1.02
C46A G58C C66U	0.998
U47G C66G	0.517
U47G C66U	0.691
U47A C55G C61U	0.522
C46U U53C A70U	0.608
C46A C66U	0.985
C46A C66A	0.688
G48C G51A	0.849
G48C G51C U59A	≤ 0.5
U47C G63C	0.769
U47G C60G C62A A65G	≤ 0.5
C46U C60G A65U	0.557
U47C C66U A69C	0.675
C46U C61G	0.593
A45U G63A	0.843
C46G G56A	1.03

Variant	yeast fitness
G48A C60G A70C	≤ 0.5
U47C G52A C61G	≤ 0.5
C46G G50A C62A	0.603
C46U A69G	0.894
G48C G67U A69C	0.507
C46G G63A	0.798
C46U C55A C66U	0.555
G48A C49U	0.97
C46G A70C	0.923
C46G A70U	0.976
C46G A70G	1.03
A45U U53A	0.723
A45U U53G	≤ 0.5
C46A C49A	0.601
C46A G52A G63C	0.555
G48A G56A	1.02
G48A U54C	0.929
G48A G52C A57C	0.622
A45U G67U A69G	0.536
U47C G58C A65C	0.614
G48C C61A A65U	0.687
C46G G50A	1.04
C46G G50C	0.949
G48A C66A	0.929

Variant	yeast fitness
C46G C49U G67U	0.671
G48A C61A G68U	0.561
C46G G63A A65U	0.721
C46U G52A	0.729
C46U G52C	0.614
C46U G51A C66U	0.778
C46G U54C C60A C62A	≤ 0.5
C46G C60G	0.715
U47C G63C C66U	≤ 0.5
C46G G48A G58C	1.15
G48A G67U	0.9
C46A G68U	0.824
C46A G68C	0.78
U47C C60A C61G A69U	≤ 0.5
C46U C60U	0.807
C46U C60G	0.627
C46U C60A	0.543
U47C G52A G63A	≤ 0.5
A45U G67C	0.738
C46A C55A	0.562
C46A C55U	0.758
C46U U54C A57G	0.622
